Measurements from different studies.
Cell line: HT-29

`CN1C(=O)/C(=N\NC(=O)c2cc3ccccc3[nH]2)c2cc(Br)ccc21` has an IC50 of 3.68 µM (cell growth or viability).
`CC(=O)c1cccc(/N=N/c2cc(/C=C/C(=O)O)ccc2O)c1` gave an IC50 of greater than 50 µM (cell growth or viability; MTT).
The IC50 of `c1csc([I+]c2cccs2)c1` is reported as roughly 2.5 µM (cell growth or viability; trypan blue; 48 h).
For `CC[C@H](C)C(=O)O[C@H]1CCC=C2C=C[C@H](C)[C@H](CC[C@@H]3C[C@@H](O)CC(=O)O3)[C@H]21`, the IC50 was 0.07 µg/mL (cell growth or viability; SRB; 72 h).
With `NCCCC[C@@H](N)C(=O)Nc1ccc(-n2nc(C(F)(F)F)cc2-c2ccc3c(ccc4ccccc43)c2)cc1` the IC50 was 3.2 µg/mL (cell growth or viability; MTT; 24 h).
`Cc1occc(=O)c1[O-].[Cl-].[W+4].c1cc[cH-]c1.c1cc[cH-]c1` has an IC50 of 540 µM (cell growth or viability; MTT).
With `O=C(O)C[C@H](O)C[C@H](O)/C=C/c1c(C2CC2)nc2ccccc2c1-c1ccc(F)cc1` the IC50 was 0.09 µg/mL (cell growth or viability; SRB; 72 h).
The IC50 of `O=c1cc(CO)occ1[O-].[Cl-].[W+4].c1cc[cH-]c1.c1cc[cH-]c1` is reported as 200 µM (cell growth or viability; MTT).
`CN1C(=O)/C(=N\NC(=O)c2cc3ccccc3[nH]2)c2cc(Cl)ccc21` has an IC50 of 5.67 µM (cell growth or viability).
For `NCCC(=O)Nc1ccc(-n2nc(C(F)(F)F)cc2-c2ccc3c(c2)oc2ccccc23)cc1`, the IC50 was 7.2 µg/mL (cell growth or viability; MTT; 24 h).
The IC50 of `O=C1Nc2ccc(Br)cc2/C1=N/NC(=O)c1cc2ccccc2[nH]1` is reported as 21.9 µM (cell growth or viability).
`O=C(O)/C=C/c1ccc(O)c(O)c1` has an IC50 of 4.3 µM (cell growth or viability; MTT).
For `O=C(N/N=C1\C(=O)N(c2ccccc2)c2ccccc21)c1cc2ccccc2[nH]1`, the IC50 was 6.34 µM (cell growth or viability).
`COc1cccc(C(=O)O[C@@H]2CN3Cc4c(cc5c(c4OC)OCO5)[C@@]24C=C[C@H](OC)C[C@@H]34)c1` has an IC50 of greater than 10 µM (cell growth or viability; WST-1).
For `O=C1Nc2ccccc2/C1=N/NC(=O)c1cc2ccccc2[nH]1`, the IC50 was 19.7 µM (cell growth or viability).
The IC50 of `CCN(CC)CCNC(=O)c1c(C)[nH]c(/C=C2\C(=O)Nc3ccc(F)cc32)c1C` is reported as 10.1 µM (cell growth or viability).
For `Cc1ccc(-n2nc(C(C)(C)C)cc2NC(=O)Nc2ccc(OCCN3CCOCC3)c3ccccc23)cc1`, the IC50 was greater than 1.9 µM (IL-8 release; 24 h).
The IC50 of `CC(C)C[C@H](NC(=O)[C@H](Cc1ccccc1)NC(=O)c1cnccn1)B(O)O` is reported as 0.0098 µM (cell growth or viability; ATP luminescence).
With `O=c1[nH]c(=O)n([C@H]2C[C@H](O)[C@@H](CO)O2)cc1F` the IC50 was 0.056 µM (cell growth or viability; SRB; 72 h).
With `CC(=O)c1ccc(/N=N/c2cc(/C=C/C(=O)O)ccc2O)cc1` the IC50 was greater than 50 µM (cell growth or viability; MTT).
`COc1c2c(cc3c1OCO3)[C@]13C=C[C@H](OC)C[C@H]1N(C2)C[C@H]3OC(=O)c1cccc(C)c1` gave an IC50 of greater than 10 µM (cell growth or viability; WST-1).
`CC[C@]1(O)C[C@H]2CN(CCc3c([nH]c4ccccc34)[C@@](C(=O)OC)(c3cc4c(cc3OC)N(C=O)[C@H]3[C@@](O)(C(=O)OC)[C@H](OC(C)=O)[C@]5(CC)C=CCN6CC[C@]43[C@@H]65)C2)C1` has an IC50 of 0.0004 µM (cell growth or viability; fluorescence; 72 h).
`COc1c(C)c(OC)c2c(c1C)OC(c1ccccc1)CC2=O` (stereo not drawn) gave an IC50 of greater than 50 µM (cell growth or viability; SRB; 72 h).
For `O=C(O)c1cc(O)c(O)c(O)c1`, the IC50 was 16.3 µM (cell growth or viability; MTT).
The IC50 of `CN1C(=O)/C(=N\NC(=O)c2cc3ccccc3[nH]2)c2cc(F)ccc21` is reported as 8.92 µM (cell growth or viability).
`Cc1nc(Nc2ncc(C(=O)Nc3c(C)cccc3Cl)s2)cc(N2CCN(CCO)CC2)n1` has an IC50 of greater than 2.05 µM (IL-8 release; 24 h).
`CCOc1cc(OCC)cc(C(=O)O[C@@H]2CN3Cc4c(cc5c(c4OC)OCO5)[C@@]24C=C[C@H](OC)C[C@@H]34)c1` has an IC50 of greater than 10 µM (cell growth or viability; WST-1).
